In ChEMBL document CHEMBL3856196, “3-(Benzodioxan-2-ylmethoxy)-2,6-difluorobenzamides bearing hydrophobic substituents at the 7-position of the benzodioxane nucleus potently inhibit methicillin-resistant Sa and Mtb cell division” (Eur J Med Chem, 2016):
Values after ≈ are worked out from the molar mass of the structure shown. Active and inactive are the calls of the source. The rule behind the calls is not given here.

Columns and labels:
Staphylococcus aureus [1] = experiment: Antibacterial activity against […] Staphylococcus aureus ATCC 29213 after 16 hrs by spectrophotometric analysis; format: functional; details: ATCC 29213, 16 h
Enterococcus faecalis [2] = experiment: Antibacterial activity against vancomycin-susceptible Enterococcus faecalis clinical isolates after 24 hrs by CLSI […] broth microdilution method; format: functional; details: for MBC: read-out: MBC99.9
In short: (§1)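 CLSI broth microdilution on clinical isolates. Log-phase bacteria in saline at 1–2 × 10⁵ CFU/mL were mixed with compounds diluted in LB, final 0.097–100 μg/mL, for 24 h at 37 °C. MIC is the lowest concentration with total growth inhibition. For MBC, clear wells were plated on sheep-blood agar for 18 h; >99.9% kill versus untreated control. Triplicate.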

Staphylococcus aureus [3] = experiment: Antibacterial activity against methicillin-resistant Staphylococcus aureus clinical isolates after 24 hrs by CLSI […] broth microdilution method; format: functional; details: for MBC: read-out: MBC99.9; in short: as §1
Enterococcus faecalis [4] = experiment: Antibacterial activity against vancomycin-resistant Enterococcus faecalis clinical isolates after 24 hrs by CLSI […] broth microdilution method; format: functional; details: for MBC: read-out: MBC99.9; in short: as §1
Staphylococcus aureus [5] = experiment: Antibacterial activity against methicillin-susceptible Staphylococcus aureus clinical isolates after 24 hrs by CLSI […] broth microdilution method; format: functional; details: for MBC: read-out: MBC99.9; in short: as §1
Staphylococcus aureus [6] = experiment: Antibacterial activity against Staphylococcus aureus; format: functional
[7] = test system: Mycobacterium tuberculosis; experiment: Antitubercular activity against Mycobacterium tuberculosis H37Rv by Alamar blue assay; format: functional
In short: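 M. tuberculosis in 7H9 medium with ADC and 0.05% Tween 80; MIC by microplate Alamar Blue assay.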

[8] = test system: Mycobacterium tuberculosis; experiment: Inhibition of FtsZ polymerization in GFP-tagged Mycobacterium tuberculosis assessed as presence of elongated cells with enlarged bacterial pole at 4 ug/ml by fluorescence-based microscopic analysis
In short: (§2)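 GFP-expressing M. smegmatis or M. tuberculosis grown at subMIC concentrations on glass coverslips in 7H9/ADC/Tween 80. Cells were fixed with phosphate-buffered 4% paraformaldehyde and examined by fluorescence microscopy at 100× for cell morphology.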

[9] = test system: Mycolicibacterium smegmatis; experiment: Inhibition of FtsZ polymerization in GFP-tagged Mycobacterium smegmatis assessed as presence of elongated cells with enlarged bacterial pole at 4 ug/ml by fluorescence-based microscopic analysis; in short: as §2
[10] = biological target: T1, Cell division protein FtsZ (Staphylococcus aureus) (UniProt P0A031); experiment: Inhibition of Staphylococcus aureus FtsZ assessed as increase in cell volume at 0.5 ug/ml after overnight incubation by phase-contrast light microscopic analysis
T1 sequence (whole entry): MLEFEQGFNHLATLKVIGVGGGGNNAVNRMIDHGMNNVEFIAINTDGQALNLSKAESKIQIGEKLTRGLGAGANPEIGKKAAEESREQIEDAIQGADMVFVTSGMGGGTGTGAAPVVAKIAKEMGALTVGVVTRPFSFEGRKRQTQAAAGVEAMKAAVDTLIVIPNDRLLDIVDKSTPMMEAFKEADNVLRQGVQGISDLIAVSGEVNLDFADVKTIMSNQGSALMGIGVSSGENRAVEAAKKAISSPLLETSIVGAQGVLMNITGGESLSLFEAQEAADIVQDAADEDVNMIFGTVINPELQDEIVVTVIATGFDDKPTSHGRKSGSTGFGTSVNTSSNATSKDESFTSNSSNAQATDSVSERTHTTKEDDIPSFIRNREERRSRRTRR
In short: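 S. aureus grown overnight with compound at levels starting from the previously determined MIC. Untreated cultures served as negative control. Examined by phase-contrast microscopy at 630×.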

Staphylococcus aureus [11] = experiment: Antibacterial activity against methicillin-susceptible Staphylococcus aureus; format: functional
[12] = biological target: T1, Cell division protein FtsZ (Staphylococcus aureus); experiment: Inhibition of Staphylococcus aureus FtsZ assessed as alteration in septum formation at 0.5 ug/ml after 16 hrs by transmission electron microscopic analysis
In short: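 S. aureus at 10⁹ cells/ml grown 16 h at 37 °C with compound, untreated control included. Cells were pelleted at 3100 × g for 5 min, fixed in 2.5% glutaraldehyde in 0.1 M Na cacodylate pH 7.4 for 1 h at 4 °C, post-fixed in 1% OsO₄ for 1 h at 4 °C, and examined by TEM for septum and ultrastructure.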

SMILES: NC(=O)c1c(F)ccc(OCC2CCc3ccccc3C2)c1F (configuration not stated)
- MIC (Staphylococcus aureus [1]): > 100 µg/mL

SMILES: NC(=O)c1c(F)ccc(OCC2COc3ccc(N)cc3O2)c1F (configuration not stated)
- MBC (Staphylococcus aureus [1]): 100 µg/mL (≈ 297 µM)
- MIC (Staphylococcus aureus [1]): 100 µg/mL (≈ 297 µM)

SMILES: NC(=O)c1c(F)ccc(OC(CO)COc2ccccc2)c1F (configuration not stated)
- MIC (Staphylococcus aureus [1]): > 100 µg/mL

SMILES: NC(=O)c1c(F)ccc(OCC2COc3ccccc3O2)c1F (configuration not stated)
- MIC90 (Enterococcus faecalis [2]): 25 µg/mL (≈ 77.8 µM)
- MBC (Enterococcus faecalis [2]): 50 µg/mL (≈ 156 µM)
- MIC90 (Staphylococcus aureus [3]): 3.12 µg/mL
- MBC (Staphylococcus aureus [3]): 6.25 µg/mL (≈ 19.5 µM)
- MIC90 (Enterococcus faecalis [4]): 25 µg/mL (≈ 77.8 µM)
- MBC (Enterococcus faecalis [4]): 50 µg/mL (≈ 156 µM)
- MIC90 (Staphylococcus aureus [5]): 3.12 µg/mL
- MBC (Staphylococcus aureus [5]): 12.5 µg/mL
- MIC (Staphylococcus aureus [6]): 5 µg/mL (≈ 15.6 µM)
- MIC [7]: 16 µg/mL (≈ 49.8 µM)

SMILES: CCCCNC(=O)c1ccc2c(c1)OC(COc1ccc(F)c(C(N)=O)c1F)CO2 (configuration not stated)
- MIC (Staphylococcus aureus [1]): > 100 µg/mL

SMILES: NC(=O)c1ccc2c(c1)OC(COc1ccc(F)c(C(N)=O)c1F)CO2 (configuration not stated)
- MIC (Staphylococcus aureus [1]): > 100 µg/mL

SMILES: NC(=O)c1c(F)ccc(OCC2COc3ccc([N+](=O)[O-])cc3O2)c1F (configuration not stated)
- MBC (Staphylococcus aureus [1]): 2.5 µg/mL (≈ 6.83 µM)
- MIC (Staphylococcus aureus [1]): 1.25 µg/mL (≈ 3.41 µM)

SMILES: NC(=O)c1c(F)ccc(OC[C@@H]2COc3ccc(Cl)cc3O2)c1F
- inhibition [8]: Active
- inhibition [9]: Active
- MIC90 (Enterococcus faecalis [2]): 25 µg/mL (≈ 70.3 µM)
- MBC (Enterococcus faecalis [2]): 50 µg/mL (≈ 141 µM)
- MIC90 (Staphylococcus aureus [3]): 1 µM
- MBC (Staphylococcus aureus [3]): 0.78 µg/mL (≈ 2.19 µM)
- MIC90 (Enterococcus faecalis [4]): 25 µg/mL (≈ 70.3 µM)
- MBC (Enterococcus faecalis [4]): 50 µg/mL (≈ 141 µM)
- MIC90 (Staphylococcus aureus [5]): 0.5 µM
- MBC (Staphylococcus aureus [5]): 1 µM
- MIC [7]: 8 µg/mL (≈ 22.5 µM)
- inhibition [10]: Active
- MIC90 (Staphylococcus aureus [11]): 0.7 µM (≈ 0.249 µg/mL)
- inhibition [12]: Active

SMILES: NC(=O)c1c(F)ccc(OCC2CCc3ccccc3O2)c1F (configuration not stated)
- MBC (Staphylococcus aureus [1]): 5 µg/mL (≈ 15.7 µM)
- MIC (Staphylococcus aureus [1]): 5 µg/mL (≈ 15.7 µM)

SMILES: NC(=O)c1c(F)ccc(OCC2COc3ccc(C(F)(F)F)cc3O2)c1F (configuration not stated)
- MBC (Staphylococcus aureus [1]): 2.5 µg/mL (≈ 6.42 µM)
- MIC (Staphylococcus aureus [1]): 2.5 µg/mL (≈ 6.42 µM)

SMILES: CS(=O)(=O)Nc1ccc2c(c1)OC(COc1ccc(F)c(C(N)=O)c1F)CO2 (configuration not stated)
- MIC (Staphylococcus aureus [1]): > 100 µg/mL
